In ChEMBL document CHEMBL1124035, “1-Amino-substituted 4-methyl-5H-pyrido[4,3-b]indoles (gamma-carbolines) as tricyclic analogues of ellipticines: a new class of antineoplastic agents” (1988):

Assays:
[1] = system: Mus musculus; test: Antitumor activity against P388 leukemia in mice at a dose of 0.5 mg/kg administered intraperitoneally for 5 days; format: functional; details: route intraperitoneal
Outline: (§1)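 CDF1 hybrid male or female mice, 10 per group, were inoculated ip with 10^6 viable P388 cells on day 0. Drugs in distilled water were given ip (0.1 mL/10 g body weight) daily D1-5. Vehicle, 5-fluorouracil and BD 84 were given the same way. T/C = median survival day of treated / controls × 100; T/C > 128% was significant; cures counted at D60.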

[2] = system: L1210; test: Ability to reduce the cell count to 50% in L1210 culture cells; format: functional; details: Mus musculus, read-out: ID50 (the source's name)
Outline: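 L1210 cells in exponential growth in RPMI 1640 with 2 mM glutamine, penicillin/streptomycin and 10% FCS, 37 °C, 5% CO2. Drugs dissolved in distilled water were added to cells at 0.8 × 10^5 cells/mL for 48 h, then cells were counted. ID50 is the concentration halving cell proliferation versus controls, from regression of dose-response data; mean of two independent experiments.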

[3] = system: Mus musculus; test: Antitumor activity against P388 leukemia in mice at a dose of 16 mg/kg administered intraperitoneally for 5 days; format: functional; details: route intraperitoneal; outline: as §1
[4] = system: Mus musculus; test: Antitumor activity against P388 leukemia in mice at a dose of 4 mg/kg administered intraperitoneally; format: functional; details: route intraperitoneal
[5] = system: Calf thymus DNA; test: Apparent DNA affinity constant; format: nucleic-acid assay; details: Bos taurus
Outline: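 Apparent DNA affinity constant was measured by competition with ethidium bromide. Buffer was 20 mM Na2HPO4/NaH2PO4, 0.1 M NaCl, 1 mM EDTA, pH 7.4, with calf thymus DNA at 10 μg/mL. Values are given in 10^6 M⁻¹.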

[6] = system: Mus musculus; test: Antitumor activity against P388 leukemia in mice at a dose of 1 mg/kg administered intraperitoneally for 5 days; format: functional; details: route intraperitoneal; outline: as §1
[7] = system: Mus musculus; test: Antitumor activity against P388 leukemia in mice at a dose of 2 mg/kg administered intraperitoneally for 5 days; format: functional; details: route intraperitoneal; outline: as §1
[8] = system: Mus musculus; test: Antitumor activity against P388 leukemia in mice at a dose of 24 mg/kg administered intraperitoneally for 5 days; format: functional; details: route intraperitoneal
Outline: (§2)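 CDF1 hybrid male or female mice, 10 per group, were inoculated ip on day 0 with 10^6 viable P388 leukemia cells. Drug in distilled water was given ip (0.1 mL/10 g body weight) daily on days 1-5, with vehicle, 5-fluorouracil and BD 84 controls given the same way. T/C = median survival of treated/controls × 100; T/C > 128% counted as significant.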

[9] = system: Mus musculus; test: Antitumor activity against P388 leukemia in mice at a dose of 8 mg/kg administered intraperitoneally for 5 days; format: functional; details: route intraperitoneal; outline: as §2
[10] = system: Mus musculus; test: Antitumor activity against P388 leukemia in mice at a dose of 2.5 mg/kg administered intraperitoneally for 5 days; format: functional; details: route intraperitoneal; outline: as §1
[11] = system: Mus musculus; test: Antitumor activity against P388 leukemia in mice at a dose of 10 mg/kg administered intraperitoneally for 5 days; It is nontoxic at this dose; format: functional; details: route intraperitoneal; outline: as §1
[12] = system: Mus musculus; test: Antitumor activity against P388 leukemia in mice at a dose of 5 mg/kg administered intraperitoneally for 5 days; format: functional; details: route intraperitoneal; outline: as §2
[13] = system: Mus musculus; test: Antitumor activity against P388 leukemia in mice at a dose of 10 mg/kg administered intraperitoneally for 5 days; format: functional; details: route intraperitoneal; outline: as §1
[14] = system: Mus musculus; test: Antitumor activity against P388 leukemia in mice at a dose of 40 mg/kg administered intraperitoneally for 5 days; Nontoxic at this dose; format: functional; details: route intraperitoneal; outline: as §2
[15] = system: Mus musculus; test: Antitumor activity against P388 leukemia in mice at a dose of 20 mg/kg administered intraperitoneally for 5 days; format: functional; details: route intraperitoneal; outline: as §1

IC50 [2]	K aff [5]	SMILES	T/C [1]	T/C [3]	T/C [4]	T/C [6]	T/C [7]	T/C [8]	T/C [9]	T/C [10]	T/C [11]	T/C [12]	T/C [13]	T/C [14]	T/C [15]
100 nM	700000 M⁻¹	CCN(CC)CCCNc1nccc2c(C)c3[nH]c4ccc(OC)cc4c3c(C)c12 [RETELLIPTINE]	171%	283%	245%	178%	188%	113%	273%						
11200 nM	70000 M⁻¹	CN(C)CCCNc1[nH]ccc2nc3ccc(O)cc3c1-2								111%	115%	102%			
150 nM	110000 M⁻¹	CCN(CC)CCNc1ncc(C)c2c1c1cc(O)ccc1n2C										142%	153%	137%	182%
